Most compounds without a hit are left out; they make up all but 2.8% or so of the library.
NPY2 pot ag: NPY-Y2 potentiators or agonists, primary screen, cell-based | Neuropeptide Y receptor type 2 (Homo sapiens), P49146 | cells expressing NPY-Y2, potentiator/agonist read-out | activation, % at 3.6 µM | hit rate 0.45% among 220,000; in the data active = activation above about 27%;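 note: cells stimulated with NPY near EC25 plus isoproterenol at EC100; 0% = vehicle plus submaximal agonist and 100% = vehicle plus saturating agonist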
Target sequence (P49146 whole entry, looked up): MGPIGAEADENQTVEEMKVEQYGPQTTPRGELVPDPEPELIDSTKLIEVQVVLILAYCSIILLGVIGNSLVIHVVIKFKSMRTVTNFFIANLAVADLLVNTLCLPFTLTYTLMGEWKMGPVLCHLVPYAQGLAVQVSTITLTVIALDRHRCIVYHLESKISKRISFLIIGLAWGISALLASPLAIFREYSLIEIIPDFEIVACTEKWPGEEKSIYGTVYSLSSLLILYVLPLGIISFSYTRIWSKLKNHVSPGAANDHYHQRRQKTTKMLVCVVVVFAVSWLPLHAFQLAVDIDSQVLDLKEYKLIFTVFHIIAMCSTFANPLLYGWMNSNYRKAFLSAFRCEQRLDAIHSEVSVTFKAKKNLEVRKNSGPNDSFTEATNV
NPY-Y2 antag: NPY-Y2 receptor antagonists, primary screen, cell-based | hit rate 0.99% among 140,000 | NPY-Y2 expressing cells, antagonist mode | Neuropeptide Y receptor type 2 (Homo sapiens), P49146 | inhibition, % at 2.7 µM; in the data active = inhibition above about 17%;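 note: 0% = vehicle with agonist challenge and 100% = reference antagonist with challenge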
NPY-Y1 antag: NPY-Y1 receptor antagonists, primary screen, cell-based; Neuropeptide Y receptor type 1 (Homo sapiens), P25929; HEK293-CNG Y1 cells, membrane potential fluorescence; NPY at EC95, then isoproterenol; inhibition, % at 3.6 µM; hit rate 1% among 200,000; AID 1040, 2008;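 active = inhibition above the campaign mean inhibition of all tested compounds plus 3 SD, cut at about 20% in these data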;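 note: 0% = DMSO wells given NPY plus isoproterenol and 100% = isoproterenol alone without NPY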
Target sequence (P25929 whole entry, looked up): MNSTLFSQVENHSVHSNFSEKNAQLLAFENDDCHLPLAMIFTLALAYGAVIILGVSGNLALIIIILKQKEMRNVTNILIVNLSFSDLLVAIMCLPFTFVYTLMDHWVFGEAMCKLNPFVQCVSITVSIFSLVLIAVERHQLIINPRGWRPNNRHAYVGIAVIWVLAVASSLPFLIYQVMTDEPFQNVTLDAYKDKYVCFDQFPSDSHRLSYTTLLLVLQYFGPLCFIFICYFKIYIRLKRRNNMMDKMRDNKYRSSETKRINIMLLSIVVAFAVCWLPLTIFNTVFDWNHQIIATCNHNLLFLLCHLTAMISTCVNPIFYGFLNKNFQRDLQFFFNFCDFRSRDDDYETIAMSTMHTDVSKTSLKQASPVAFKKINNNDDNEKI
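Material: Y1- and CNG-channel-expressing HEK293 cells / Probe or stimulus: NPY 25 nM then isoproterenol 1 µM plus Ro 20-1724 25 µM / Doses: 3.6 µM single dose, DMSO 0.4% / Schedule: compound incubation 1 h at room temperature, readout 45 min post-stimulation / Signal: membrane potential fluorescence / Benchmarks: isoproterenol-only wells as full block versus NPY-plus-isoproterenol wells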
EP2 mod: EP2 receptor modulators, cAMP readout, primary screen, cell-based, HTRF cAMP, PGE2 stimulation | induction, % at 25 µM | EP2-expressing cells, cAMP HTRF FRET, PGE2 co-stimulation | Prostaglandin E2 receptor EP2 subtype (Homo sapiens), P43116 | hit rate 0.83% among 260,000;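 active = compounds whose cAMP rise, as percent of the full-agonist control response, exceeds 60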;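 note: rat C6 glioma line stably carrying human EP2 under a CMV promoter; the protocol text gives 20 µM as final concentration; 100% = response of wells given 1 µM PGE2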
NPY1 pot ag: NPY-Y1 receptor potentiators or agonists, primary screen, cell-based. Neuropeptide Y receptor type 1 (Homo sapiens), P25929. NPY-Y1 expressing cells, potentiator/agonist activation. activation, % at 3.6 µM. hit rate 0.37% among 220,000; in the data active = activation above about 33%, passing the limit was not always enough;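 note: cells stimulated with NPY at EC10 then isoproterenol at EC100; 0% = low agonist plus stimulus and 100% = saturating agonist plus stimulus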
PGE2 EP2 inh: human EP2 receptor antagonists, primary screen, TR-FRET cAMP, C6 glioma cells; Prostaglandin E2 receptor EP2 subtype (Homo sapiens), P43116; C6 glioma cells expressing human EP2; cells stimulated with saturating PGE2; inhibition, % at 25 µM; hit rate 0.52% among 260,000;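 active = percent inhibition above 40 after rounding to a whole number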;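 note: rat C6 glioma host cells with rolipram phosphodiesterase inhibitor present; the protocol text gives 20 µM as final concentration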
An asterisk follows results filed as active; . = no result shown.

SMILES | NPY2 pot ag | NPY-Y2 antag | NPY-Y1 antag | EP2 mod | NPY1 pot ag | PGE2 EP2 inh
COC(=O)[C@H](Cc1ccccc1)NC(=O)O[C@H]1C(=O)c2ccc(OC)cc2O[C@@H]1c1ccc2c(c1)OCO2 | 3.1 | 0.1 | -5.6 | 0.1 | -13.9 | 50.9*
CCN(c1ccccc1)S(=O)(=O)c1ccc(F)cc1C | -9.6 | 2.2 | -1.3 | 62.5* | -20.2 | 10.5
CCCCCOc1ccc(Br)cc1/C(C)=N/NC1=NCCN1 | -20.6 | 54.4* | 27.4* | -4.7 | -46.4 | .
CCCCOc1ccc(/C(O)=C2/C(=O)C(=O)N(Cc3cccnc3)C2c2ccncc2)c(C)c1 (centres undefined) | -13.3 | -0.2 | 1.2 | 61.4* | -30.1 | 20.1
OC(c1ccccc1)(c1ccc(F)cc1)C(c1ccccc1)N1CCOCC1 (centres undefined) | -6.8 | 2.4 | 15.9 | 60.6* | -7.5 | 5.6
COC(=O)CNC(c1ccccc1)c1cc(Cl)ccc1NC(=O)c1cccc(Cl)c1 (centres undefined) | -23.6 | 27.6* | 33.9* | 63.1* | -33.5 | -2.1
COc1cccc(NC(=O)CN(Cc2ccccc2)S(=O)(=O)c2ccc3c(c2)OCCO3)c1 | . | . | . | -72.6 | . | 14.1
CCCOc1ccc(N2CC(C(=O)Nc3ccccc3OCC)CC2=O)cc1 (centres undefined) | . | . | . | 28.3 | . | 11.2
CCC(c1nnnn1Cc1ccco1)N(Cc1ccc(OC)cc1)Cc1cc2ccc(C)cc2[nH]c1=O (centres undefined) | . | . | . | 4.3 | . | 5.3
COc1cccc(OC)c1C(=O)N1CCCC(c2nc3c(nnn3Cc3ccc(F)cc3)c(=O)[nH]2)C1 (centres undefined) | . | . | . | 2.7 | . | 6.5
CC1CN(c2oc(COc3ccc(Cl)cc3Cl)nc2C#N)CC(C)O1 (centres undefined) | -1.9 | 23.1* | 28.8* | 0.1 | -16.6 | 8.2
CC(NC(=O)CN(c1cccc(C(F)(F)F)c1)S(=O)(=O)c1ccc(Cl)c([N+](=O)[O-])c1)c1ccccc1 (centres undefined) | 50.3* | -1.5 | -8.9 | -0.3 | 74.5* | 14.7
O=C(O)c1cccc(N=Nc2c(S(=O)(=O)O)ccc3c2C(=O)c2ccccc2C3=O)c1O | . | . | . | -33.5 | . | 46.1*
CC(C)(C)c1ccc(OCC(=O)NCC2CCCO2)cc1 (centres undefined) | . | . | . | -19.0 | . | 4.6
CCc1cccc(N(C(=O)c2csnn2)C(C(=O)NC(C)(C)C)c2sccc2C)c1 (centres undefined) | . | . | . | 20.4 | . | 8.3
CN(C)CCCn1c2c3ccccc3ccc2c2oc(=O)c3ccccc3c21 | . | . | . | -5.0 | . | 74.2*
Nc1c(S(=O)(=O)O)cc(S(=O)(=O)O)c2ccc(N=Nc3ccccc3)c(O)c12 | . | . | . | 1.1 | . | 52.1*
CCOc1ccc2[nH]c(=O)c(C(c3nnnn3C3CCCC3)N3CCCc4ccccc43)cc2c1 (centres undefined) | . | . | . | 73.7* | . | 10.1
O=S1(=O)OC(c2ccc(O)cc2)(c2ccc(O)cc2)c2ccccc21 | . | . | . | -32.3 | . | 95.7*
CC1CCCN(CCCOc2ccc(Br)cc2Cl)C1 (centres undefined) | -30.7 | . | 21.1* | -25.9 | -6.6 | 2.1
Cc1cc2cc(C(c3nnnn3C3CCCC3)N3CCc4ccccc43)c(=O)[nH]c2cc1C (centres undefined) | . | . | . | 4.8 | . | 11.2
CCOC(=O)C1=C(C)Nc2nnnn2C1c1cccc(O)c1 (centres undefined) | . | . | . | -11.5 | . | 9.7
Cc1cccc2cc3ccc4ccccc4c3cc12 | . | . | . | 14.7 | . | 12.9
COC(=O)c1sc(NC(=O)CSc2nnc3c4c(C)c(C)sc4nc(C(C)C)n23)nc1C | . | . | . | 10.2 | . | 18.1
O=C(O)c1cc(NC(=O)c2ccc(Cl)c([N+](=O)[O-])c2)cc(C(=O)O)c1 | 2.2 | . | -6.9 | 17.7 | 12.7 | 2.9
SMILES | NPY2 pot ag | NPY-Y2 antag | NPY-Y1 antag | EP2 mod | NPY1 pot ag | PGE2 EP2 inh
Cc1occc1-c1nn(CC(=O)N(C(C)C)C(C)C)c(=O)o1 | . | . | . | -33.5 | . | 6.6
Cc1cc2c(cc3c(=O)n(CC(=O)N4CCC(C)CC4)nc(C)n32)o1 | . | . | . | -37.1 | . | 11.2
COc1ccc2[nH]c3c(Cl)ncnc3c2c1 | 9.9 | 0.3 | 1.9 | 6.0 | 34.0 | 13.9
Fc1ccc(-c2csc3ncnc(Nc4ccc(N5CCOCC5)cc4)c23)cc1 | 8.8 | -2.6 | -6.6 | 3.0 | -2.5 | 9.7
CCOc1cccc(CN(Cc2ccccn2)C2CC(C)(C)NC(C)(C)C2)c1O | . | . | . | -2.5 | . | 6.2
Nc1nc(-c2ccccc2)c(-c2ccccc2)c(-c2nc(N)nc(-c3ccccc3)c2-c2ccccc2)n1 | . | . | . | 13.0 | . | 47.8*
OC(CCN1CCOCC1)(c1ccc(Cl)cc1)C1CCCCC1 (centres undefined) | -18.2 | 8.0 | 10.9 | 36.2 | -19.6 | 9.8
CC(=O)[C@]1(O)CC[C@@H]2[C@H]3C[C@@H](C)C4=CC(=O)CC[C@@]4(C)[C@@H]3[C@@H](O)C[C@]21C | . | . | . | 3.6 | . | 50.3*
COc1ccc(-c2cc(-c3ccccc3O)[nH]n2)cc1OC | 6.8 | 1.5 | -0.3 | -58.9 | -0.8 | 11.8
Cc1ccc(Nc2c(-c3ccc(N4CCOCC4)cc3)nc3ncccn23)cc1 | 3.1 | -0.4 | 7.5 | -21.0 | -19.7 | 11.1
Cc1ccccc1C1(O)CCN(C(=O)Cn2ccc3ccc(F)cc32)CC1 | . | . | . | -72.7 | . | 5.9
CCn1c(C(NC(=O)c2ccc(C)cc2)C(C)C)n[nH]c1=S (centres undefined) | . | . | . | -14.0 | . | 10.5
CCOC(=O)C(=O)Nc1sc(C(=O)Nc2cccc(C)c2)c(C)c1C(=O)OC | . | . | . | -26.3 | . | 5.5
CCCC(c1nnnn1Cc1ccccc1)N(Cc1cc2cc(C)ccc2[nH]c1=O)C1CCCCC1 (centres undefined) | . | . | . | 26.3 | . | 21.6
O=C(N/N=C/c1ccccc1)c1sccc1OCc1ccc(F)cc1 | -19.4 | 20.3* | 0.8 | 16.2 | -12.4 | 7.5
COc1ccc(C2C(C#N)=C(C)NC3=C2C(=O)c2ccccc23)cc1 (centres undefined) | -2.5 | 1.4 | 5.3 | -8.0 | 11.0 | 49.4*
[N-]=[N+]=CC(=O)COC(=O)c1ccccc1 | . | . | . | 14.9 | . | 9.3
CC1(C)Cc2nc3sc4c(SCC(=O)O)ncnc4c3cc2CO1 | 12.4 | . | . | -0.5 | 3.3 | 12.3
Cc1cc(NS(=O)(=O)c2ccc3c(c2)NC(=O)CO3)nn1C | . | . | . | -23.9 | . | 4.8
ClC(Cl)(c1nnnn1-c1ccccc1)c1nnnn1-c1ccccc1 | 0.9 | 1.9 | 2.2 | -41.7 | -12.5 | 80.7*
Cc1ccccc1Nc1c(-c2ccc(N3CCOCC3)cc2)nc2ncccn12 | 42.7* | . | -4.3 | -64.4 | 56.1* | 10.4
CNC(=S)N(CCCN1CCOCC1)Cc1cc2cc(OC)ccc2[nH]c1=O | . | . | . | 2.9 | . | 5.8
CCCCN(CC(=O)Nc1c(C)cccc1CC)C(=O)SCC | -12.9 | 30.7* | 21.5* | 25.6 | -16.5 | 17.3
COc1ccc(-c2cc(OC)c3ccccc3n2)cc1 | -2.6 | 0.5 | 13.6 | 14.6 | -26.5 | 12.7
